Results: ChEMBL document CHEMBL1138360, “Hypoxia-selective 3-alkyl 1,2,4-benzotriazine 1,4-dioxides: the influence of hydrogen bond donors on extravascular transport and antitumor activity” (J Med Chem, 2007)

Assays:
HT-29 [1] = experiment: Diffusion coefficient, D in aerobic HT29 multicellular layers; type: ADME, cell-based; conditions: human
How it was run: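 Drug flux measured through HT29 multicellular layers on Teflon support membranes under 95% O2 at 37 °C, 50 µM initial donor concentration. Donor and receiver levels fitted with a diffusion model. Layer thickness estimated from flux of internal standard urea.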

[2] = Toxicity in ip dosed CD1 mouse; type: organism-based; conditions: in vivo
How it was run: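 Single i.p. doses given to homozygous nude CD-1 Foxn1nu mice, with the vehicle formulated per compound. Doses escalated in 1.33-fold increments. MTD was defined as the highest dose causing no mortality, no body weight loss >15% and no other severe morbidity in any of six mice.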

SiHa [3] = experiment: Ratio of IC50 for SiHa cells in aerobic condition to IC50 for SiHa cells in hypoxic condition after 4 hrs; type: functional, Homo sapiens
How it was run: (§1)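 Aerobic and anoxic (H2/Pd chamber) IC50s measured in the same experiment after 4 h exposure, HT29 or SiHa cells. Ratio computed as aerobic IC50/anoxic IC50.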

HT-29 [4] = experiment: Antitumor activity against HT29 tumor inoculated in CD1 nude mouse at 562 umol/kg, ip administered 5 mins after gamma irradiation by excision assay relative to radiation alone; type: functional, Homo sapiens
How it was run: (§2)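 HT29 xenografts in nude CD-1 mice received 20 Gy γ radiation, then a single i.p. drug dose 5 min later, at 100% or 75% of MTD. Tumors excised 18 h afterwards, dissociated to single cells and plated for clonogens/g tumor. Hypoxic cell kill = log(clonogens/g, radiation only) − log(clonogens/g, radiation + drug).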

HT-29 [5] = experiment: Ratio of IC50 for HT29 cells in aerobic condition to IC50 for HT29 cells in hypoxic condition after 4 hrs; type: functional, Homo sapiens; how it was run: as §1
HT-29 [6] = experiment: Cytotoxicity against HT29 cells under hypoxic condition after 4 hrs; type: functional, cell-based; conditions: Homo sapiens, HT-29, 4 h
How it was run: (§3)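 HT29 or SiHa cells exposed to drug for 4 h in 96-well plates under anoxia (H2/Pd anaerobic chamber). IC50 determined.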

HT-29 [7] = experiment: Antitumor activity against HT29 tumor inoculated in CD1 nude mouse at 562 umol/kg, ip relative to control; type: functional, Homo sapiens
[8] = Cmax in CD1 mouse plasma at 562 umol/kg, ip; type: ADME, organism-based; set-up: dose 562 umol/kg, route intraperitoneal
How it was run: (§4)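 Single i.p. dose to homozygous nude CD-1 Foxn1nu mice, at 75 or 100% of MTD (MTD set by 1.33-fold dose steps; highest dose without death, >15% weight loss or severe morbidity in any of six mice). Total drug measured in plasma by HPLC. AUC, Cmax and terminal t½ derived noncompartmentally. Measured levels taken as free drug.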

[9] = AUC (0 to infinity) in CD1 mouse plasma at 562 umol/kg, ip; type: ADME, organism-based; set-up: dose 562 umol/kg, time infinity, route intraperitoneal; how it was run: as §4
[10] = Terminal half life in CD1 mouse plasma at 562 umol/kg, ip; type: ADME, organism-based; how it was run: as §4
SiHa [11] = experiment: Cytotoxicity against SiHa cells under hypoxic condition after 4 hrs; type: functional, cell-based; conditions: Homo sapiens; how it was run: as §3
HT-29 [12] = experiment: Drug penetration in anoxic HT29 cells assessed as penetration half distance; type: ADME, cell-based; conditions: human
HT-29 [13] = experiment: Cell viability in anoxic HT29 cells assessed as drug level providing 10% surviving fraction by clonogenic assay; type: cell-based; conditions: human
[14] = Terminal half life in CD1 mouse plasma at 133 umol/kg, ip; type: ADME, organism-based; how it was run: as §4
[15] = Cmax in CD1 mouse plasma at 133 umol/kg, ip; type: ADME, organism-based; set-up: dose 133 umol/kg, route intraperitoneal; how it was run: as §4
[16] = AUC (0 to infinity) in CD1 mouse plasma at 133 umol/kg, ip; type: ADME, organism-based; set-up: dose 133 umol/kg, route intraperitoneal, time infinity; how it was run: as §4
[17] = AUC (0 to infinity) in CD1 mouse plasma at 316 umol/kg, ip; type: ADME, organism-based; set-up: dose 316 umol/kg, time infinity, route intraperitoneal; how it was run: as §4
HT-29 [18] = experiment: Antitumor activity against HT29 tumor inoculated in CD1 nude mouse at 316 umol/kg, ip administered 5 mins after gamma irradiation by excision assay relative to radiation alone; type: functional, Homo sapiens; how it was run: as §2
[19] = Terminal half life in CD1 mouse plasma at 316 umol/kg, ip; type: ADME, organism-based; how it was run: as §4
[20] = Cmax in CD1 mouse plasma at 316 umol/kg, ip; type: ADME, organism-based; set-up: dose 316 umol/kg, route intraperitoneal; how it was run: as §4
[21] = Cmax in CD1 mouse plasma at 750 umol/kg, ip; type: ADME, organism-based; set-up: dose 750 umol/kg, route intraperitoneal; how it was run: as §4
[22] = Terminal half life in CD1 mouse plasma at 750 umol/kg, ip; type: ADME, organism-based; how it was run: as §4
[23] = AUC (0 to infinity) in CD1 mouse plasma at 750 umol/kg, ip; type: ADME, organism-based; set-up: dose 750 umol/kg, time infinity, route intraperitoneal; how it was run: as §4
HT-29 [24] = experiment: Antitumor activity against HT29 tumor inoculated in CD1 nude mouse at 1000 umol/kg, ip relative to control
HT-29 [25] = experiment: Antitumor activity against HT29 tumor inoculated in CD1 nude mouse at 750 umol/kg, ip administered 5 mins after gamma irradiation by excision assay relative to radiation alone; type: functional, Homo sapiens; how it was run: as §2

**Q.** For `CCc1n[n+]([O-])c2ccccc2[n+]1[O-]`, which D (HT-29 [1]) is on record?
**A.** 26.12 10^-7cm2/sec

**Q.** And the MTD [2]?
**A.** 562 µmol/kg

**Q.** And the “Ratio IC50” value (SiHa [3])?
**A.** 84

**Q.** And the Activity (HT-29 [4])?
**A.** 0.89%

**Q.** What about the “Ratio IC50” value (HT-29 [5]) of the same molecule?
**A.** 54

**Q.** And the IC50 (HT-29 [6])?
**A.** 6.8 µM

**Q.** What about the Activity (HT-29 [7]) of the same molecule?
**A.** 0.11%

**Q.** And the Cmax [8]?
**A.** 271 µM

**Q.** And the AUC(0-inf) [9]?
**A.** 146 µM·h

**Q.** What about the half-life [10] of the same molecule?
**A.** 11.2 min

**Q.** What about the IC50 (SiHa [11]) of the same molecule?
**A.** 5.9 µM

**Q.** What about the Penetration half distance (HT-29 [12]) of the same molecule?
**A.** 63 µm

**Q.** And the Activity (HT-29 [13])?
**A.** 19.7 µM·h

**Q.** What does the source list for `CCc1n[n+]([O-])c2ccc(OCCN3CCCCC3)cc2[n+]1[O-]`?
**A.** MTD [2]: 178 µmol/kg; Ratio IC50 (SiHa [3]): 302; half-life [14]: 25 min; Cmax [15]: 9.8 µM; Ratio IC50 (HT-29 [5]): 254; IC50 (HT-29 [6]): 1.5 µM; IC50 (SiHa [11]): 1 µM; AUC(0-inf) [16]: 7.75 µM·h; Penetration half distance (HT-29 [12]): 34 µm; Activity (HT-29 [13]): 6.8 µM·h

**Q.** What does the source list for `CCc1n[n+]([O-])c2cc(OCCCN3CCOCC3)ccc2[n+]1[O-]`?
**A.** MTD [2]: 421 µmol/kg; AUC(0-inf) [17]: 33 µM·h; Activity (HT-29 [18]): 0.98%; Ratio IC50 (SiHa [3]): 181; Ratio IC50 (HT-29 [5]): 147; IC50 (HT-29 [6]): 3 µM; half-life [19]: 36 min; IC50 (SiHa [11]): 1.3 µM; Penetration half distance (HT-29 [12]): 34 µm; Cmax [20]: 30.1 µM; Activity (HT-29 [13]): 7.1 µM·h

**Q.** Which Cmax [21] does the source give for `CCc1n[n+]([O-])c2ccc(OCCCN3CCOCC3)cc2[n+]1[O-]` here?
**A.** 150 µM

**Q.** What about the D (HT-29 [1]) of the same molecule?
**A.** 7.48 10^-7cm2/sec

**Q.** And the MTD [2]?
**A.** 1000 µmol/kg

**Q.** And the half-life [22]?
**A.** 34.8 min

**Q.** And the “Ratio IC50” value (SiHa [3])?
**A.** 217

**Q.** What about the “Ratio IC50” value (HT-29 [5]) of the same molecule?
**A.** 153

**Q.** And the IC50 (HT-29 [6])?
**A.** 6.8 µM

**Q.** What about the IC50 (SiHa [11]) of the same molecule?
**A.** 4.3 µM

**Q.** What about the AUC(0-inf) [23] of the same molecule?
**A.** 162 µM·h

**Q.** And the Activity (HT-29 [12])?
**A.** 64 µM

**Q.** What about the Activity (HT-29 [24]) of the same molecule?
**A.** 0.14%

**Q.** What about the Activity (HT-29 [13]) of the same molecule?
**A.** 38.6 µM·h

**Q.** What about the Activity (HT-29 [25]) of the same molecule?
**A.** 1.66%
